A selection: hits, their analogues and other compounds. The true share with any hit is near 2.7%.
GSTO1 inh = GSTO1 inhibition, counter-screen for RBBP9 inhibitors. P78417. recombinant GSTO1, activity-based probe fluorescence polarization. inhibition, % at 5.96 µM. hit rate 1.1% among 300,000. AID 1974;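 active = inhibition above the campaign mean inhibition plus 3 SD, cut at about 35% in these data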;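 note: 0% = GSTO1-1 with DMSO and 100% = wells lacking GSTO1-1 enzyme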
SIAE primary = inhibitors of human sialic acid acetylesterase SIAE | Q9HAT2 | SIAE FP-Rh probe binding, fluorescence polarization | inhibition, % at 9.66 µM | hit rate 0.69% among 370,000;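 active = inhibition above a cutoff: mean of compounds within the control limits plus 3 SD of those, cut at about 17% in these data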;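 note: 0% = plate median of compound wells and 100% = probe without SIAE protein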
PAD4 inh = inhibitors of human PAD4. recombinant PAD4, RCA probe fluorescence polarization. inhibition, % at 6.36 µM. hit rate 0.41% among 330,000;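 active = percent inhibition above a cutoff equal to the mean of all tested compounds plus 3 SD, cut at about 15% in these data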;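 note: 0% = PAD4 with RCA probe and DMSO and 100% = probe without PAD4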
Target sequence (Q9UM07 whole entry, looked up): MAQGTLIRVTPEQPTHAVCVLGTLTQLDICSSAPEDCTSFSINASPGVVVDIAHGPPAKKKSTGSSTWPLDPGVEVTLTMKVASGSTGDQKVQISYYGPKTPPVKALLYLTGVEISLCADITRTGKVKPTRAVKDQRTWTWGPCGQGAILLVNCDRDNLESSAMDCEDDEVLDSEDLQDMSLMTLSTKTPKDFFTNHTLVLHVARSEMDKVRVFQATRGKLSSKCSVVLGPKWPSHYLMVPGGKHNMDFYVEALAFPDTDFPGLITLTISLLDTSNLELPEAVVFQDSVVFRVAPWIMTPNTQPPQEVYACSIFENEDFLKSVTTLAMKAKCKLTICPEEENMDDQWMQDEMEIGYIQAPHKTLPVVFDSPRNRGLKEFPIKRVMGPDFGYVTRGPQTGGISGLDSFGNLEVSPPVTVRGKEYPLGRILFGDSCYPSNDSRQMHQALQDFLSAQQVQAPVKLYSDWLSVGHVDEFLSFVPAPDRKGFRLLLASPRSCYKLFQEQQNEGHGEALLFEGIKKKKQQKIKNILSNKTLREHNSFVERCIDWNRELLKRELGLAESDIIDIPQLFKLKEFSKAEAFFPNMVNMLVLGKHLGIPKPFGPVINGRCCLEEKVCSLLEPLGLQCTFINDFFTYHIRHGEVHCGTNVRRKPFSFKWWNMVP
PRMT1 FP inh = inhibitors of human PRMT1; recombinant PRMT1, activity-based probe fluorescence polarization; inhibition, % at 2.79 µM; hit rate 1.3% among 370,000; AID 652257;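 active = inhibition above about 21% made by adding two undisclosed values, limit read from the data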
RBBP9 inh = human RBBP9 hydrolase inhibition; hit rate 0.2% among 220,000; O75884; recombinant RBBP9, FP-Rh probe fluorescence polarization; inhibition, % at 7.94 µM;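 active = inhibition above the campaign mean of all tested compounds plus 3 SD, cut at about 14% in these data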;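 note: plate controls were DMSO wells with RBBP9 for no effect and wells lacking RBBP9 protein for full effect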
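Measured by – fluorescence polarization · Test system – RBBP9 protein · Input – 2.5 µM RBBP9 dispensing solution, before mixing · Measure – percent inhibition from mP, scaled between DMSO and no-protein wells · Benchmarks – DMSO-treated enzyme wells and wells lacking RBBP9 · Times – preincubation 30 min plus labeling 45 min at 25 °C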
RBBP9 confirm = confirmation of human RBBP9 inhibitors | shares compounds with RBBP9 inh | recombinant RBBP9, FP-Rh probe fluorescence polarization | inhibition, % at 7.94 µM | hit rate 36% among 410;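 active = inhibition above the hit cutoff derived for the primary screen, cut at about 15% in these data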;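 note: 0% = RBBP9 with DMSO and 100% = wells lacking RBBP9 protein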
* hit, by the source's call; . = no result shown.

SMILES	GSTO1 inh	SIAE primary	PAD4 inh	PRMT1 FP inh	RBBP9 inh	RBBP9 confirm
Cc1nn(-c2ccccc2)c(Cl)c1/C=N/NC(=O)CNC(=O)c1ccccc1Cl	0	-2	-2	1	39*	3
O=C(NCCN1CCCC1)c1ccc2c(c1)N(Cc1cccc(Cl)c1)C(=O)c1ccccc1S2(=O)=O	-2	-29	-2	-7	.	.
CCOCCOC(=O)C1=C(C)Nc2ccc(C)cc2S1	-5	-6	0	21	-4	.
COc1ccc(CN(C)CC(=O)NC(=O)NCc2ccccc2)c(OC)c1	1	4	1	-2	-5	.
O=C(NNc1ccc(-c2csnn2)cc1)c1ccccc1C(F)(F)F	10	3	0	1	-4	.
CC(=O)C1=C(O)C(=O)N(c2ccc(O)cc2)C1c1ccccc1Cl (centres undefined)	7	5	0	3	.	.
CC1Cc2cc(/C(O)=C3/C(=O)C(=O)N(CCCn4ccnc4)C3c3ccncc3)ccc2O1 (centres undefined)	2	6	7	-2	14*	4
NC(=O)CC1Nc2cccc3cccc(c23)NC1=O (centres undefined)	35	13	-3	12	29*	7
CCOC(=O)C1=C(c2ccccc2)N=C2SCC(=O)N2C1c1ccc(OCC)c(OCC)c1 (centres undefined)	5	3	-2	-2	2	.
CCCOc1ccc(/C=N/NC(=O)CSc2ccccn2)cc1OC	-6	-1	2	4	17*	9
COC(=O)c1ccc(N2C(=O)CC(N3CCN(c4ccccc4)CC3)C2=O)cc1 (centres undefined)	1	5	-1	6	21*	10
COc1ccccc1NC(=O)c1cc2c(CO)cnc(C)c2oc1=Nc1ccc(OC)c(OC)c1	-10	-16	-4	11	.	.
COc1ccc(Cl)cc1NC(=O)c1nnn(CC(=O)Nc2cc(C)cc(C)c2)c1N	-12	-3	5	-1	.	.
O=C1c2ccccc2NC(c2cccc(O)c2)N1Cc1ccco1 (centres undefined)	-3	5	-3	-3	15*	29*
CC(=O)NC(c1ccccc1)c1c(O)ccc2ccccc12 (centres undefined)	1	3	2	-1	16*	17*
NS(=O)(=O)c1ccc(CNC(=O)CCS(=O)(=O)Cc2ccccc2)cc1	4	3	-1	2	.	.
COc1ccc(/C=C/C(=O)Nc2ccccc2)cc1S(=O)(=O)N1CCOCC1	-3	-3	-4	-4	37*	4
Cc1noc(C)c1NC(=O)N(C)C[C@@H]1Oc2ncc(Br)cc2C(=O)N([C@@H](C)CO)C[C@H]1C	.	-3	.	6	.	.
FC(F)(F)c1ccc(-c2nnc(-c3ccccn3)c(-c3ccccn3)n2)nc1	4	-1	-2	-3	17*	3
Cc1cc[n+](CC(=O)Nc2cc(C(F)(F)F)ccc2Cl)cc1	-3	2	0	2	18*	4
COc1ccc(CN(C(=O)Cc2c[nH]c3ccccc23)C(C(=O)NC2CCCCC2)c2ccc(C)o2)cc1 (centres undefined)	3	-1	-5	-1	-4	.
COc1ccc(OCCOC(=O)CNC(=O)c2ccc(Cl)cc2Cl)cc1	-2	1	-7	5	.	.
Cc1ccc(C)c(N2C(=O)CC(Cc3ccc(Cl)cc3)C2=O)c1 (centres undefined)	0	-3	-2	3	.	.
CC(C)C(=O)Nc1c(-c2ccc(Cl)cc2)c(=O)c2ccccc2n1C	4	-4	4	-2	.	.
COc1ccc(Cl)cc1NC(=S)N1CCN(c2ncccn2)CC1	-9	-1	-4	-2	4	.
SMILES	GSTO1 inh	SIAE primary	PAD4 inh	PRMT1 FP inh	RBBP9 inh	RBBP9 confirm
CCN=C1SC(C(=O)Nc2cccc(C)c2)CC(=O)N1CC (centres undefined)	2	-2	5	7	-5	.
O=C1NC(=O)/C(=C/c2cccc3ccccc23)S1	-29	-25	3	3	.	.
CCN=C1S/C(=C\c2cc(OCC)c(O)cc2Br)C(=O)N1CC	-3	8	-1	1	24*	6
O=C1CC(SCCO)C(=O)N1c1ccccc1 (centres undefined)	7	2	2	2	2	.
CCOc1cccc(CN2CCN(Cc3ccc(C)o3)C(CCO)C2)c1O (centres undefined)	6	-7	-2	-1	15*	1
CCCCN(C(=O)c1cc2ccccc2o1)c1c(N)n(CC(C)C)c(=O)[nH]c1=O	2	-6	-3	1	20*	0
CC1CCC(NC(=O)CCS(=O)(=O)c2ccc3c(c2)NC(=O)CS3)CC1 (centres undefined)	8	2	-4	-6	.	.

Assay outcomes: PubChem BioAssay, The Scripps Research Institute Molecular Screening Center
